Bioassay records deposited in PubChem by several laboratories.
KCNQ1 pot – potentiators or activators of human KCNQ1 potassium channel. P51787. CHO-K1 KCNQ1, thallium flux FluxOR fluorescence; stronger effect = higher value. B-score at 10 µM. 0.35% of 310,000 active;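 active = fluorescence ratio B-score, a plate-corrected score, at least three library SD, with initial intensity B-score within 5 SD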
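assay system = CHO-K1 cells stably expressing KCNQ1 | medium = assay buffer, equal DMSO in all wells | timing = 37 °C overnight plating, 90-min dark dye load, 20-min compound pretreatment | measured by = kinetic FluxOR thallium fluorescence, 10-s 1-Hz baseline, 110-s post-stimulus read | measure = fluorescence change relative to baseline, converted to B score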
hERG rescue – compounds protecting human hERG from proarrhythmic drug block | Q12809 | CHO-hERG, FluxOR thallium flux, dofetilide IC70 present | activation (rescue from dofetilide block), less the hit threshold, % at 10 µM | 0.51% of 310,000 active;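 active = activation above the mean of controls blocked by dofetilide plus 5 SD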;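 also: thallium influx through hERG after potassium depolarization seen as dye fluorescence rise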
KCNK9 inh – inhibitors of human KCNK9 two-pore domain potassium channel; 1.2% of 310,000 active; B-score at 10 µM; AID 488922; HEK293 KCNK9, FluxOR thallium flux fluorescence; stronger effect = lower value; Q9NPC2;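 active = ratio B-score over 3 SD below the library mean, with starting fluorescence within 5 SD of its mean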;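 also: negative B-score means less thallium flux so channel inhibition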
KCNK3 inh – human KCNK3 channel inhibition, primary screen; O14649; B-score at 10 µM; CHO-KCNK3 thallium flux, FluxOR fluorescence; stronger effect = lower value; AID 602410; 0.84% of 340,000 active;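 active = B-score under library mean minus 4 SD, starting fluorescence ratio at most library mean plus 5 SD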;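 also: more negative B-score means stronger inhibition of thallium flux through KCNK3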
KCNQ1 block – inhibitors of human KCNQ1 potassium channel; CHO-K1 KCNQ1, FluxOR thallium flux fluorescence; stronger effect = higher value; 1.3% of 310,000 active; B-score at 10 µM; P51787;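 active = compounds whose thallium flux B-score, printed positive for inhibition, exceeds three library SD while starting fluorescence stays within three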;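 also: channel opened by potassium depolarization with thallium stimulus after 20 min compound exposure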
PHOSPHO1 block – inhibitors of human PHOSPHO1 phosphatase; Q8TCT1; recombinant PHOSPHO1, absorbance phosphatase assay; inhibition, % at 13.3 µM; 1.1% of 290,000 active; AID 1565; in the data active = inhibition above about 60%
KCNQ1 block val – reconfirmed blocker of the human KCNQ1 potassium channel. shares compounds with KCNQ1 block. inhibition, % at 10 µM. 93% of 1,600 active. KCNQ1 cell line, FluxOR thallium flux fluorescence. AID 588353;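 active = primary screen active, with duplicate mean exceeding buffer control mean plus 3 SD of buffer wells, cut at about 28% in these data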;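 also: 0% = buffer control ratio and 100% = XE991 inhibitor control ratio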
CHO KCNQ1 ctr – activity in parental CHO cells lacking KCNQ1; fluorescence ratio (Tl flux) at 10 µM; shares compounds with KCNQ1 block; AID 588366; parental CHO-K1, FluxOR thallium flux fluorescence ratio; stronger effect = lower value; zero means no signal rise above baseline; 21% of 1,600 active;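 active = mean of duplicate thallium-flux fluorescence ratios in parental host cells more than 5 SD below the buffer control mean, cut at about 0.38 in these data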;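 also: ratio is peak minus minimum fluorescence divided by baseline fluorescence; actives read low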
KCNQ1 ephys val – human KCNQ1 inhibition validated by electrophysiology; shares compounds with KCNQ1 block; KCNQ1-CHO cells, automated patch clamp current; calls only at 10 µM; 20% of 490 active; AID 624120;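 active = KCNQ1 current drop exceeding 3 SD of negative control wells, seen in both duplicate runs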;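 also: steady state current during a 2 s step from -80 to +40 mV; negative values mean current inhibition and positive values mean potentiation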
KCNQ2 spec – selectivity of KCNQ1 inhibitors: inhibition of rat KCNQ2 channel; shares compounds with KCNQ1 block; KCNQ2 cells, FluxOR thallium flux fluorescence; inhibition, % at 10 µM; 71% of 1,600 active;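 active = mean percent inhibition of the KCNQ2 thallium signal more than 5 SD above the buffer-only control wells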;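 also: KCNQ2 expressed in CHO cells; 0% = buffer control wells and 100% = XE-991 inhibitor control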
KCNQ1 KCNE1 spec – selectivity of KCNQ1 inhibitors: inhibition of human KCNQ1/KCNE1 channel; AID 652147; shares compounds with KCNQ1 block; inhibition, % at 10 µM; KCNQ1/KCNE1 cells, FluxOR thallium flux fluorescence; 77% of 1,600 active;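 active = mean percent inhibition of duplicate wells above the buffer-only control mean plus 3 SD of those controls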;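 also: 0% = buffer only wells and 100% = XE-991 inhibitor control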
* marks the source's active call; other numbers are inactive results. Sampled rows, rich in hits. Any-hit rate of the full collection: about 4%.

Results for CCOC(=O)CSc1nc2ccsc2c(=O)n1C1CCN(C(=O)OCC)CC1 ?
KCNQ1 pot: inactive; hERG rescue: -18; KCNK9 inh: inactive; KCNK3 inh: inactive; KCNQ1 block: inactive; PHOSPHO1 block: 14

Results for Cc1[nH]n(-c2ccccc2)c(=O)c1/C=C1\C=NN=C1c1ccccc1 ?
KCNQ1 pot: inactive; hERG rescue: -10; KCNK9 inh: inactive; KCNK3 inh: inactive; KCNQ1 block: inactive; PHOSPHO1 block: -8

How did CCCCn1c(SCn2nnc3ccccc3c2=O)nc2cc(S(N)(=O)=O)ccc21 do in these assays?
KCNQ1 pot: inactive; hERG rescue: -9; KCNK9 inh: inactive; KCNK3 inh: inactive; KCNQ1 block: inactive; PHOSPHO1 block: 35

What do the screens show for `O=C(COC(=O)c1cc(Br)ccc1O)NNC(=O)c1cccs1`?
KCNK3 inh: inactive

How did O=C(Nc1ccc(Cl)c(Cl)c1)Nc1ccccc1O do in these assays?
KCNQ1 pot: inactive; hERG rescue: -20; KCNK9 inh: inactive; KCNK3 inh: inactive; KCNQ1 block: 7*; PHOSPHO1 block: 13; KCNQ1 block val: 72*; CHO KCNQ1 ctr: 0.57; KCNQ2 spec: inactive; KCNQ1 KCNE1 spec: 66%*

How did O=C(CCN1CCC(c2ccccc2)C1)c1ccc2c(c1)OCCO2 (stereo unspecified) do in these assays?
KCNQ1 pot: inactive; hERG rescue: -16; KCNK9 inh: inactive; KCNK3 inh: inactive; KCNQ1 block: 6*; PHOSPHO1 block: 3; KCNQ1 block val: 45*; CHO KCNQ1 ctr: 0.43; KCNQ2 spec: 60%*; KCNQ1 KCNE1 spec: 56%*

Results for COc1ccc(C(c2c(O)ccc3ccccc23)N2CCOCC2)c(OC)c1 (stereo unspecified) ?
KCNQ1 pot: inactive; hERG rescue: -31; KCNK9 inh: inactive; KCNK3 inh: inactive; KCNQ1 block: 7*; PHOSPHO1 block: -8; KCNQ1 block val: 113*; CHO KCNQ1 ctr: 0.35*; KCNQ2 spec: 108%*; KCNQ1 KCNE1 spec: 142%*

What do the screens show for `COC(=O)CNC(c1ccccc1)c1cc(Br)ccc1N` (stereo unspecified)?
KCNQ1 pot: inactive; hERG rescue: -3; KCNK9 inh: inactive; KCNK3 inh: inactive; KCNQ1 block: inactive; PHOSPHO1 block: 33

Results for C=CCOc1c2ccc(C(=O)NCc3ccc(OC)cc3)cc2nn1C ?
KCNQ1 pot: inactive; hERG rescue: -4; KCNK9 inh: inactive; KCNK3 inh: inactive; KCNQ1 block: inactive; PHOSPHO1 block: 28

How did Cc1ccc(NC(=O)Nc2ccc(F)c(Cl)c2)cc1 do in these assays?
KCNQ1 pot: inactive; hERG rescue: -15; KCNK9 inh: inactive; KCNK3 inh: inactive; KCNQ1 block: 8*; PHOSPHO1 block: 42; KCNQ1 block val: 78*; CHO KCNQ1 ctr: 0.52; KCNQ2 spec: inactive; KCNQ1 KCNE1 spec: 44%*

Results for COc1ccc(NC(=O)Nc2ccc(F)c(Cl)c2)cc1 ?
KCNQ1 pot: inactive; hERG rescue: -13; KCNK9 inh: inactive; KCNK3 inh: inactive; KCNQ1 block: 9*; PHOSPHO1 block: 8; KCNQ1 block val: 70*; CHO KCNQ1 ctr: 0.52; KCNQ2 spec: 77%*; KCNQ1 KCNE1 spec: inactive
